{"data": "Experimental data collected from several papers", "target": "Serine/threonine-protein kinase ULK1 (ULK1, Homo sapiens, UniProt O75385)", "read-out": "enzyme activity", "action": "inhibitor", "One construct used (O75385 1-1050)": "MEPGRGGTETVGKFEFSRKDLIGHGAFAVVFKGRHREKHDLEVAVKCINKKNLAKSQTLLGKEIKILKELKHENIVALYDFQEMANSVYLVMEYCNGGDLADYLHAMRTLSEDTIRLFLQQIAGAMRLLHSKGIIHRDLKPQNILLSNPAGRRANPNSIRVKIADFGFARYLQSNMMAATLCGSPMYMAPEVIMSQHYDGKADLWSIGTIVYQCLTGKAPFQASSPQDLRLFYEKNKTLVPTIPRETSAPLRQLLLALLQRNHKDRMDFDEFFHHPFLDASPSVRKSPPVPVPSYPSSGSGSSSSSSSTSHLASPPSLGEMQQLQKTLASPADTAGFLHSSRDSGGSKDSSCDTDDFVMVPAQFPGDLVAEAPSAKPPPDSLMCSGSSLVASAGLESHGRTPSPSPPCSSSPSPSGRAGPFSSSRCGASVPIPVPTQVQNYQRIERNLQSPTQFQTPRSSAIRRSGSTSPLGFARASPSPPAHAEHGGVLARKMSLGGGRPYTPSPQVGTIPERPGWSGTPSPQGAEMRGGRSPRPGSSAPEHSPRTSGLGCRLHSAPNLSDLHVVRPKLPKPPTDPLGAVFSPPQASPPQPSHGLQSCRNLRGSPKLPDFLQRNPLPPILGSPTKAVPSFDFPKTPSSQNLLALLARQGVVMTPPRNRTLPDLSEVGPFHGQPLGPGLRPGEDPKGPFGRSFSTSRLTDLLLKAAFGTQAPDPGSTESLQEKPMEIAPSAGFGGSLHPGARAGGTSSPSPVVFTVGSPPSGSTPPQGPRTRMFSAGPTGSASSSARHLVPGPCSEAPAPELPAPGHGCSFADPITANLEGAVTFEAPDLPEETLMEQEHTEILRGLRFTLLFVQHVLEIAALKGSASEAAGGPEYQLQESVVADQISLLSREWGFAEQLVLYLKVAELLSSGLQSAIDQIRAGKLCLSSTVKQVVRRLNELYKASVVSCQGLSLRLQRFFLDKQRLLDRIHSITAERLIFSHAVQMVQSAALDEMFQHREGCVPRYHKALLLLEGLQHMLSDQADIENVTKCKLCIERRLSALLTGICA", "note": "Protocols differ between the studies behind these lines."}
{"method": "radiometric", "concentration": "1 µM", "remaining activity [%]": 17, "Structure (SMILES)": "O=C(NCCCNc1nc(Nc2cccc(NC(=O)N3CCCC3)c2)ncc1C1CC1)C1CCC1"}
{"concentration": "10 µM", "remaining activity [%]": 77.3, "Structure (SMILES)": "Cc1sc(C(=O)NC2COC2)cc1-n1cc(NC(=O)Nc2c(F)cccc2Cl)cn1"}
{"concentration": "1 µM", "remaining activity [%]": 96.2, "Structure (SMILES)": "CC(C)(O)[C@H]1CC[C@H](Nc2ccc3ncc(-c4cccc(C(F)(F)F)c4)n3n2)CC1"}
{"concentration": "5 µM", "remaining activity [%]": 93.9, "Structure (SMILES)": "O=C(Nc1cnn(-c2csc(C(=O)NC3COC3)c2)c1)Nc1c(F)cccc1Cl"}
{"method": "radiometric", "concentration": "1 µM", "remaining activity [%]": 60, "Structure (SMILES)": "COc1cc(Nc2cnc(C#N)c(O[C@H](C)CN(C)C)n2)ncc1-c1cnn(C)c1"}
{"concentration": "1 µM", "remaining activity [%]": 95, "Structure (SMILES)": "COc1cc(Cl)c(C(=O)N[C@@H](CN[C@H]2CC[C@@H](N)CC2)Cc2ccc(C#N)cc2)cc1-c1ccc(CN[C@H](C)c2ccc(C)cc2)o1"}
{"method": "radiometric", "concentration": "1 µM", "remaining activity [%]": 99, "Structure (SMILES)": "Cc1nn(CC(F)(F)F)cc1Nc1nccc(NCc2ccc(S(N)(=O)=O)cc2)n1"}
{"concentration": "23.5 nM", "remaining activity [%]": 76, "Structure (SMILES)": "Cc1ccc(C(=O)Nc2ccc(CN3CCN(C)CC3)c(C(F)(F)F)c2)cc1C#Cc1cnc2cccnn12"}
